Key:
Mu-type opioid receptor [1] = biological target: Mu-type opioid receptor (Cavia porcellus, UniProt P97266); experiment: Displacement of [3H]DAMGO form mu opioid receptor in guinea pig brain
[2] = Displacement of [3H]Naltrindole form delta opioid receptor in guinea pig brain; parameters: species or system Cavia porcellus
Outline: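 Guinea pig brain membrane protein incubated with 12 concentrations of compound and 0.2 nM [3H]naltrindole in 50 mM Tris–HCl, pH 7.5, with 10 mM MgCl2 and 0.5 mM PMSF, for 3 h at 25 °C. Samples filtered onto polyethyleneimine-soaked glass fiber filters, washed, and counted by scintillation. IC50 came from log-probit fit, and Ki = IC50/(1 + [radioligand]/Kd).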

[3] = biological target: Kappa-type opioid receptor (Cavia porcellus, UniProt P41144); experiment: Displacement of [3H]U69593 form kappa opioid receptor in guinea pig brain
[4] = biological target: T1, Kappa-type opioid receptor (Homo sapiens, UniProt P41145); experiment: Activity at human cloned kappa opioid receptor expressed in CHO cells by [35S]GTPgammaS binding assay; assay type: functional, cell-based
[5] = biological target: T1, Kappa-type opioid receptor; experiment: Displacement of [3H]U69593 form human kappa opioid receptor expressed in CHO cells; assay type: cell-based
CHO [6] = experiment: Ratio of Ki for human mu opioid receptor to Ki for human kappa opioid receptor expressed in CHO cells; assay type: cell-based
CHO [7] = experiment: Ratio of Ki for human delta opioid receptor to Ki for human kappa opioid receptor expressed in CHO cells; assay type: cell-based
[8] = biological target: Delta-type opioid receptor (Homo sapiens, UniProt P41143); experiment: Displacement of [3H]Naltrindole form human delta opioid receptor expressed in CHO cells; assay type: cell-based
Outline: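 Membranes from CHO cells stably expressing the human receptor incubated with 12 concentrations of compound and 0.2 nM [3H]naltrindole in 50 mM Tris–HCl, pH 7.5, with 10 mM MgCl2 and 0.5 mM PMSF, for 3 h at 25 °C. Filters were soaked in 0.1% PEI before filtration and scintillation counting. IC50 came from log-probit fit, and Ki = IC50/(1 + [radioligand]/Kd).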

Mu-type opioid receptor [9] = biological target: T2, Mu-type opioid receptor (Homo sapiens, UniProt P35372); experiment: Displacement of [3H]DAMGO form human mu opioid receptor expressed in CHO cells; assay type: cell-based
Mu-type opioid receptor [10] = biological target: T2, Mu-type opioid receptor; experiment: Activity at human cloned mu opioid receptor expressed in CHO cells assessed as inhibition of DAMGO-induced [35S]GTPgammaS binding; assay type: functional, cell-based
Mu-type opioid receptor [11] = biological target: T2, Mu-type opioid receptor; experiment: Activity at human cloned mu opioid receptor expressed in CHO cells by [35S]GTPgammaS binding assay; assay type: functional, cell-based
Cavia porcellus = species: Cavia porcellus; experiment: Ratio of Ki for delta opioid receptor to Ki for kappa opioid receptor in guinea pig brain

Chain of Mu-type opioid receptor (Cavia porcellus, UniProt P97266) (P97266 whole entry): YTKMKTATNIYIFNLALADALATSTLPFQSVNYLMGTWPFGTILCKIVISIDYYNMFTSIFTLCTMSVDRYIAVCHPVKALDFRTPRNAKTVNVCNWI
T1 sequence (P41145 whole entry): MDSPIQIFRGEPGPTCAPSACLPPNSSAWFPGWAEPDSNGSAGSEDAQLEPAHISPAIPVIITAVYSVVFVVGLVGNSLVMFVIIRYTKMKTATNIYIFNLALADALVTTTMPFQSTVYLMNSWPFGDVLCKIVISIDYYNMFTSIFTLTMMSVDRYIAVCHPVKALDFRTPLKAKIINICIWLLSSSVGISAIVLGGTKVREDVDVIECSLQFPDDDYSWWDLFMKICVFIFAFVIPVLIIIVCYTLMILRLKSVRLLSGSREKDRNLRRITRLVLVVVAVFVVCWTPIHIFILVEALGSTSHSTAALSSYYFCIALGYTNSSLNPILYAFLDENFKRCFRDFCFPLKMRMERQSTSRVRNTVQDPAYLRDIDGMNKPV
Chain of Kappa-type opioid receptor (Cavia porcellus, UniProt P41144) (P41144 whole entry): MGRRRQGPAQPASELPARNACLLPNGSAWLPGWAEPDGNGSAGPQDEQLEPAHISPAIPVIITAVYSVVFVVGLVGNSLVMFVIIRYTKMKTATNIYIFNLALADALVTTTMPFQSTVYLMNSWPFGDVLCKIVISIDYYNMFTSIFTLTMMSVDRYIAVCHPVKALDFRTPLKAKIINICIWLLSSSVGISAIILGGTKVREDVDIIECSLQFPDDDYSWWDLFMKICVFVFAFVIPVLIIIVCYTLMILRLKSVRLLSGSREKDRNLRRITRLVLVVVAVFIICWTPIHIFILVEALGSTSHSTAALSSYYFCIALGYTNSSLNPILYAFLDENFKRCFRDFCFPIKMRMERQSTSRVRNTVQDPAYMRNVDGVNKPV
T2 sequence (P35372 whole entry): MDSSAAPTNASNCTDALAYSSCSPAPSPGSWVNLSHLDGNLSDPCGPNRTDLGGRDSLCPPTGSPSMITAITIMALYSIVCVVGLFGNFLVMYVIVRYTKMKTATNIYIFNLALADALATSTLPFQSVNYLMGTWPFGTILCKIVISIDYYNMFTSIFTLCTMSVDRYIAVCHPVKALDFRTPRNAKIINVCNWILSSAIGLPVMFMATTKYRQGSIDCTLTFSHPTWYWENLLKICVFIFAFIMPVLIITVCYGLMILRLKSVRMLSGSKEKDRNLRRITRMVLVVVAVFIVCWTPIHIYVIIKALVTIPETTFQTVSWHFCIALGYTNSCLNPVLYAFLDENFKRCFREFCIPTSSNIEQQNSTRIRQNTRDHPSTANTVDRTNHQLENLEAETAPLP
Chain of Delta-type opioid receptor (P41143 whole entry): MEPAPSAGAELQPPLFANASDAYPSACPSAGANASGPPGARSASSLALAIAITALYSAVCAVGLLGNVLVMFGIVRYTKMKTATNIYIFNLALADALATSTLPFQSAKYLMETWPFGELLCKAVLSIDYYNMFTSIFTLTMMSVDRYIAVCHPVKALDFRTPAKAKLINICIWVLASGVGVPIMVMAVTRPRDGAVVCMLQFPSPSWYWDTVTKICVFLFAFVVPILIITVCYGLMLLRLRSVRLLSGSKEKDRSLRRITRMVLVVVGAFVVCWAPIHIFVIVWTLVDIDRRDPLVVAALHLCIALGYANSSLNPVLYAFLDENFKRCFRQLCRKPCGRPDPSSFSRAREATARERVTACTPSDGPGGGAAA

| SMILES | Ki (Mu-type opioid receptor [1]) | Ki [2] | EC50 [4] | Ki [5] | Ratio Ki (CHO [6]) | Ratio Ki (CHO [7]) | Ki [8] | Ki (Mu-type opioid receptor [9]) | other results |
| --- | --- | --- | --- | --- | --- | --- | --- | --- | --- |
| C[C@@H]1[C@@H]2Cc3ccc(C(N)=O)cc3[C@@]1(C)CCN2C[C@@H]1CCCO1 | 0.052 nM | 2 nM | 30 nM | – | – | – | – | – | Ki [3]: 0.089 nM |
| NC(=O)c1ccc2c3c1O[C@H]1C(=O)CC[C@@]4(O)[C@@H](C2)N(CC2CC2)CC[C@]314 | – | – | – | 0.36 nM | 0.065 | 50 | – | – | – |
| C[C@@H]1[C@@H]2Cc3ccc(C(N)=O)cc3[C@@]1(C)CCN2C[C@H]1CCCO1 | 2.9 nM | 34 nM | 170 nM | – | – | – | – | – | Ki [3]: 2.8 nM |
| CCC12CCN(CC3CC3)C(C(=O)c3ccc(O)cc31)C2C (centres undefined) | 0.78 nM | 3.4 nM | – | – | – | – | – | – | – |
| COc1cccc(C2(O)CCCCC2CN(C)C)c1 (centres undefined) [TRAMADOL] | – | – | – | 14 nM | – | – | 9.4 nM | – | – |
| CC1C2C(=O)c3ccc(C(N)=O)cc3C1(C)CCN2CC1CC1 (centres undefined) | 1.4 nM | 20 nM | 9.6 nM | – | – | – | – | – | – |
| NC(=O)c1ccc2c(c1)[C@@]13CCCC[C@@]1(O)[C@@H](C2)N(CC1CCC1)CC3 | – | – | 3.8 nM | 0.39 nM | 0.38 | 40 | 14 nM | 0.15 nM | IC50 (Mu-type opioid receptor [10]): 30 nM |
| Oc1ccc2c(c1)[C@@]13CCCC[C@@]1(O)[C@@H](C2)N(CC1CCC1)CC3 [BUTORPHANOL] | – | – | 2.9 nM | – | – | – | – | – | – |
| C[C@H]1C2Cc3ccc(O)cc3[C@@]1(C)CCN2CCc1ccccc1 | – | – | 8.1 nM | 2 nM | 0.1 | 2.5 | 5 nM | 0.2 nM | EC50 (Mu-type opioid receptor [11]): 27 nM |
| NC(=O)c1ccc2c3c1O[C@H]1[C@H](O)CC[C@@]4(O)[C@@H](C2)N(CC2CC2)CC[C@]314 | – | – | – | 30 nM | 0.08 | – | > 10000 nM | 2.5 nM | – |
| C[C@@H]1[C@@H]2Cc3ccc(O)cc3[C@@]1(C)CCN2C[C@H]1CCCO1 | 4 nM | 67 nM | 41 nM | – | – | – | – | – | Ki [3]: 1.5 nM; Ratio Ki (Cavia porcellus): 45 |
| NC(=O)c1ccc2c3c1O[C@H]1C4NC5C(C[C@@]6(O)[C@H]7Cc8ccc(C(N)=O)c9c8[C@@]6(CCN7CC6CC6)[C@H]5O9)C4C[C@@]4(O)[C@@H](C2)N(CC2CC2)CC[C@]314 (some centres undefined) | – | – | – | 21 nM | 19 | 50 | 1000 nM | 400 nM | – |
| CC(C)=CCN1CC[C@@]2(C)c3cc(O)ccc3C[C@@H]1[C@@H]2C (relative stereo) | – | – | – | 3 nM | – | – | 180 nM | – | – |
| CN(C)C[C@H]1CCCC[C@]1(O)c1cccc(C(N)=O)c1 (relative stereo) | – | – | – | 350 nM | 0.03 | 7 | 2400 nM | 9.5 nM | – |
